A short description of assay [1]: (§1) Antiproliferative activity against ConA-stimulated mouse splenocytes at 30 uM after 72 hrs by MTT assay. Type of assay: functional. The conditions noted are these: Splenocyte. An outline of the steps: (§2)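 Spleens pooled from two 8-week-old female C57BL/6 mice were homogenized in HBSS, and red cells were lysed with 20 mM Tris-HCl/140 mM NH4Cl. Cells were seeded at 1.5×10^5/well and stimulated with 1 ug/mL ConA plus compound in complete RPMI with 50 µM mercaptoethanol, at 37 °C and 5% CO2 for 72 h. Read-out was MTT for 4 h and OD at 570 nm, in sextuplicate. Inhibition was calculated as (OD control − OD treated)/OD control × 100.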

The nature of assay [2]: (§3) Antiproliferative activity against ConA-stimulated mouse splenocytes at 90 uM after 72 hrs by MTT assay. Type of assay: functional. The conditions noted are these: Splenocyte. An outline of the steps:
as §2
(In general: Tetrazolium dyes change colour on reduction, which living cells bring about.)

Assay [3] relates to Splenocyte. The assay is described as §1. Type of assay: functional. Put shortly:
as §2

The subject of assay [4] is Splenocyte. The description is as §3. Type of assay: functional. Put shortly: as §2
The nature of assay [5]: Cytotoxicity assessed as cell viability of ConA-stimulated mouse splenocytes at 100 uM after 48 hrs by MTT assay.
For the next assay, the system named is Mus musculus. Put plainly: Inhibition of DTH foot-pad swelling in orally dosed BALB/C mouse after 5 days. Type of assay: functional. Put shortly: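 Female BALB/c mice, 8–9 weeks old and five per group, were primed i.v. with 5×10^6 SRBC in PBS. Compound in olive oil was given orally once daily for five days, from priming until challenge. On day 4, 3–4×10^8 SRBC were injected into the right hind footpad and PBS into the left. Footpad swelling difference was measured 24 h later, and inhibition was expressed relative to control mice.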

Assay [6] can be described thus: Antiproliferative activity against PHA-stimulated human peripheral blood lymphocytes assessed as [3H]thymidine uptake after 48 hrs. Type of assay: functional. The settings on record: PBL. An outline of the steps: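 Human PBL from healthy donors were isolated by Ficoll-Hypaque and seeded at 1×10^5/well. They were stimulated with 0.3 µg/mL PHA plus compound (6.25–100 µM; DMSO stock diluted in complete RPMI) at 37 °C and 5% CO2 for 48 h. [3H]thymidine (1 µCi/well) was added for the last 6–8 h, and uptake was counted by beta counter, in sextuplicate. Values are mean ± SEM of three independent experiments.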

The subject of assay [7] is Splenocyte. Put plainly: Inhibition of mitogen dependent T cell proliferation in mouse splenocytes. Type of assay: functional, cell-based. Put shortly: as §2

The source made the active and inactive calls. The calls are words filed in the database; no cut-off is given here.

`O=C(CCc1cn(Cc2ccc(Cl)cc2)c2ccccc12)NCc1cccnc1`: 30 µM produced 27% inhibition in assay [1]. Moreover, the inhibition (as a rule, the relative decrease from the control value, in per cent) at 90 µM in assay [2] turned out to be 55%.

`Cn1cc(CCC(=O)NCc2cccnc2)c2cc(Cl)ccc21` displayed an inhibition at 30 µM in assay [1] of 22%. The compound further had an inhibition at 90 µM in assay [2] of 37%.

Consider `O=C(CCc1cn(Cc2ccc(Cl)cc2)c2ccc(Cl)cc12)NCc1cccnc1`, for which the result in the assay on Splenocyte [3] and in the assay on Splenocyte [4] was inactive.

`O=C(CCc1c[nH]c2ccccc12)NCc1cccnc1` had an inhibition at 30 µM in assay [1] of 38%. Moreover, the inhibition at 90 µM in assay [2] was determined as 38%.

In the case of `Cc1cc(C)nc(NC(=O)CCc2cn(Cc3ccc(Cl)cc3)c3ccc(Cl)cc23)c1`, the outcome with Splenocyte [3] and with Splenocyte [4] was inactive.

In the case of `Cc1cc(C)nc(NC(=O)CCc2cn(Cc3ccccc3)c3ccccc23)c1`, the result with Splenocyte [3] and in the assay on Splenocyte [4] was inactive.

With `O=C(CCc1cn(Cc2ccccc2)c2ccccc12)Nc1ccncc1`, the outcome in the assay on Splenocyte [3] and with Splenocyte [4] was inactive.

Take `O=C(CCc1c[nH]c2ccccc12)Nc1ccncc1`: the outcome in the assay on Splenocyte [3] and with Splenocyte [4] was inactive.

Turning to `Cc1cc(C)nc(NC(=O)CCc2cn(Cc3ccc(Cl)cc3)c3ccccc23)c1`, the outcome with Splenocyte [3] and in the assay on Splenocyte [4] was inactive.

For the compound `O=C(CCc1cn(Cc2ccc(Cl)cc2)c2ccccc12)Nc1ccncc1`, the Cell viability in assay [5] is given as 95%. Also, the Inhibition (as a rule, how much of the control response was suppressed) in the assay on Mus musculus is given as 69%. Moreover, the IC50 (in general, the concentration that inhibits the measured activity by half) was 25 µM in assay [6] and 17 µM in the assay with Splenocyte [7]. This compound gave an inhibition at 30 µM in assay [1] of 19%. Further, the inhibition at 90 µM in assay [2] is 87%.

`Cc1cc(C)nc(NC(=O)CCc2c[nH]c3ccccc23)c1` gave an inhibition at 30 µM in assay [1] of 22%. Further, in assay [2], the inhibition at 90 µM was 76%.

`O=C(CCc1cn(Cc2ccccc2)c2ccccc12)NCc1cccnc1` had an inhibition at 30 µM in assay [1] of 20%. In assay [2], this compound returned an inhibition at 90 µM of 38%.

Take `Cn1cc(CCC(=O)Nc2ccncc2)c2cc(Cl)ccc21`: the result with Splenocyte [3] and with Splenocyte [4] was inactive.

For the origin of these results see ChEMBL document CHEMBL1147211, “Synthetic N-pyridinyl(methyl)-indol-3-ylpropanamides as new potential immunosuppressive agents” (Eur J Med Chem, 2007).
